Calls of active or inactive are those of the source. No cut-off for these calls is given here.
How the values were obtained:
HT-29 [1] = assay: Cell cycle arrest in human HT-29 cells assessed as accumulation at G2/M phase at >20 nM after 24 hrs by propidium iodide staining-based flow cytometry; assay type: functional
Procedure, shortened: (§1)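 Jurkat, HT-29 and HeLa cells in exponential growth (5 × 10^5 cells) treated 24 h at a range of concentrations. Fixed in ice-cold 70% ethanol, lysed with buffer containing RNase A and 0.1% Triton X-100, stained with propidium iodide. DNA content read by flow cytometry and the percentage of cells per cycle phase derived from DNA histograms.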

[2] = Cytotoxicity against mouse BNL 1ME A.7R.1 cells; assay type: functional, cell-based
HeLa [3] = assay: Induction of apoptosis in human HeLa cells assessed as caspase-3 cleavage at 10 to 100 nM after 24 to 48 hrs by Western Blot analysis; assay type: functional, cell-based
Procedure, shortened: (§2)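 HeLa cells exposed to 10 or 100 nM for 24 or 48 h, washed in ice-cold PBS, lysed on ice 30 min, spun at 15000g at 4 °C. 20 μg protein run on 7.5–15% SDS–PAGE, blotted to PVDF, blocked overnight at 4 °C. Primary antibodies 2 h at room temperature, peroxidase secondary 60 min, ECL detection, β-actin reprobe as loading control.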

Jurkat [4] = assay: Ratio of Combretastatin A-4 IC50 to compound IC50 for human Jurkat cells; assay type: functional
PBL = assay: Cytotoxicity against human PBL cells after 72 hrs by MTT assay; assay type: cell-based
Procedure, shortened: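 Peripheral blood lymphocytes from healthy donors isolated on a Lymphoprep gradient and rested overnight in RPMI-1640 with 10% FBS. Nonadherent cells at 5 × 10^5 cells/mL, with 2.5 μg/mL PHA for proliferating cultures or without it for resting ones. Compound exposure 72 h, viability by MTT. Mean ± SEM of three experiments.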

HT-29 [5] = assay: Cell cycle arrest in human HT-29 cells assessed as accumulation at G2/M phase at 20 nM after 24 hrs by propidium iodide staining-based flow cytometry; assay type: functional; procedure, shortened: as §1
HeLa [6] = assay: Induction of apoptosis in human HeLa cells assessed as Bcl-XL phosphorylation at 10 to 100 nM after 24 to 48 hrs by Western Blot analysis; assay type: functional, cell-based; procedure, shortened: as §2
A549 [7] = assay: Resistance index, ratio of IC50 for human A549-T12 cells to IC50 for human A549 cells; assay type: functional
Procedure, shortened: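 Mean ± SE of at least three independent experiments. Resistance ratio = IC50 in resistant line/IC50 in nonresistant line.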

HeLa [8] = assay: Induction of apoptosis in human HeLa cells assessed as mitochondrial membrane depolarization at 10 to 100 nM by JC-1 staining; assay type: functional, cell-based; settings: TDE = time-dependent effect
Procedure, shortened: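 HeLa cells treated 24 or 48 h, then stained with the potentiometric dye JC-1. Proportion of cells with depolarised mitochondria read by flow cytometry. Mean ± SEM of three independent experiments.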

HeLa [9] = assay: Induction of apoptosis in human HeLa cells assessed as early apoptotic cells at 10 to 100 nM by annexin V-FITC and propidium iodide staining-based flow cytometry; assay type: functional, cell-based; settings: TDE = time-dependent effect
Procedure, shortened: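 HeLa cells treated 24 or 48 h, then co-labelled with annexin-V–FITC and propidium iodide. Flow cytometry with 488 nm excitation and emission at 525 nm (FITC) and 585 nm (PI); early apoptotic cells counted as annexin-V+/PI−. Mean ± SEM of three independent experiments.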

Mus musculus = assay: Toxicity in Balb/c mouse xenografted with mouse BNL 1ME A.7R.1 cells assessed as decrease in body weight at 5 mg/kg, ip; assay type: organism-based; parameters: dose 5 mg/kg, route intraperitoneal; settings: in vivo
Procedure, shortened: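 Male Balb/c mice, 8 weeks old, given 10^7 syngeneic BNL 1ME A.7R.1 hepatoma cells subcutaneously in the dorsal region in 200 μL PBS. Randomised to groups of five. Dosed intraperitoneally once daily for 7 days at 5 mg/kg in 0.9% NaCl with 5% PEG 400 and 0.5% Tween 80, against vehicle and CA-4P. Tumours measured daily by caliper, V = AB2/2; body weight recorded. Mean ± SEM.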

Jurkat [10] = assay: Cytotoxicity against human Jurkat cells after 72 hrs by MTT assay; assay type: functional, cell-based
Procedure, shortened: (§3)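 Cells plated at 8 × 10^3 per well, 18 h at 37 °C, 5% CO2, then fresh medium with graded compound concentrations (DMSO ≤0.25%) for 72 h. Jurkat, SEM, HL-60 grown in RPMI-1640; A549, HeLa, HT-29, MCF-7 in DMEM; 10% FBS with penicillin/streptomycin. MTT viability read-out; IC50 vs 0.25% DMSO controls; mean ± SE of at least three independent experiments.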

Bos taurus = organism: Bos taurus; assay: Displacement of [3H]colchicine from bovine brain tubulin at 1 uM after 20 mins by turbidimetric analysis
HeLa [11] = assay: Induction of apoptosis in human HeLa cells assessed as caspase-9 cleavage at 10 to 100 nM after 24 to 48 hrs by Western Blot analysis; assay type: functional, cell-based; procedure, shortened: as §2
CCRF-CEM = assay: Cytotoxicity against human CEM cells after 72 hrs by MTT assay; assay type: functional, cell-based
Procedure, shortened: (§4)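 MTT viability test: 8 × 10^3 cells per well settled 18 h at 37 °C, 5% CO2, then given fresh medium with compound (from 10 mM DMSO stocks, final DMSO ≤0.25%) for 72 h. […] CEMVbl-100 is a vinblastine-selected P-gp line; LoVoDoxo is grown in Ham's F12 with 0.1 μg/mL doxorubicin. Resistance index = resistant IC50/parental IC50.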

[12] = Cytotoxicity against human SEM cells after 72 hrs by MTT assay; assay type: functional, cell-based; procedure, shortened: as §3
[13] = Selectivity ratio of IC50 for human Jurkat cells to IC50 for human PHA-stimulated PBL cells; assay type: ADME, cell-based; settings: Jurkat cells and PHA-stimulated PBL cells, read-out: Ratio IC50
A549 [14] = assay: Cytotoxicity against human A549 cells after 72 hrs by MTT assay; assay type: functional, cell-based; settings: A549, 72 h
LoVo = assay: Cytotoxicity against human LoVo cells after 72 hrs by MTT assay; assay type: functional, cell-based; procedure, shortened: as §4
Jurkat [15] = assay: Cell cycle arrest in human Jurkat cells assessed as accumulation at G2/M phase at 20 nM after 24 hrs by propidium iodide staining-based flow cytometry; assay type: functional; procedure, shortened: as §1
[16] = Inhibition of bovine brain tubulin polymerization after 20 mins by turbidimetric analysis; parameters: species or system Bos taurus
Procedure, shortened: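 Bovine brain tubulin (10 μM) preincubated with varying compound concentrations in glutamate buffer at 30 °C, chilled to 0 °C, 0.4 mM GTP added, then warmed to 30 °C in a recording spectrophotometer.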

HT-29 [17] = assay: Cell cycle arrest in human HT-29 cells assessed as accumulation at G2/M phase after 24 hrs by propidium iodide staining-based flow cytometry; assay type: functional; procedure, shortened: as §1
[18] = Cytotoxicity against human LoVo/DX cells after 72 hrs by MTT assay; assay type: functional, cell-based; procedure, shortened: as §4
[19] = Cytotoxicity against human CEM/VBL100 cells after 72 hrs by MTT assay; assay type: functional, cell-based; settings: CEM/VBL100, 72 h; procedure, shortened: as §4
MCF7 = assay: Cytotoxicity against human MCF7 cells after 72 hrs by MTT assay; assay type: functional, cell-based; settings: MCF7, 72 h
HeLa [20] = assay: Cell cycle arrest in human HeLa cells assessed as increase in activated cdc25 level at 10 to 100 nM after 24 to 48 hrs by Western Blot analysis; assay type: functional, cell-based; procedure, shortened: as §2
HeLa [21] = assay: Cell cycle arrest in human HeLa cells assessed as variation in cyclin B expression at 10 to 100 nM after 24 to 48 hrs by Western Blot analysis; assay type: functional, cell-based; procedure, shortened: as §2
HT-29 [22] = assay: Cytotoxicity against human HT-29 cells after 72 hrs by MTT assay; assay type: functional, cell-based; settings: HT-29, 72 h

## COC(=O)c1sc2cc(OC)ccc2c1Nc1cc(OC)c(OC)c(OC)c1
HT-29 [1]
  Activity: >80%
[2]
  IC50: 2.1 nM
HeLa [3]
  Activity: Active
Jurkat [4]
  Ratio IC50: 2
PBL
  IC50: > 10000 nM
HT-29 [5]
  Activity: Active
HeLa [6]
  Activity: Active
A549 [7]
  Ratio IC50: 1.5
HeLa [8]
  Activity: tde
HeLa [9]
  Activity: tde
Mus musculus
  Activity: Toxic
Jurkat [10]
  IC50: 1.7 nM
Bos taurus
  inhibition: 85%
HeLa [11]
  Activity: Active
CCRF-CEM
  IC50: 3.2 nM
[12]
  IC50: 10.3 nM
[13]
  selectivity ratio: 2000
A549 [14]
  IC50: 8.5 nM
LoVo
  IC50: 0.3 nM
Jurkat [15]
  Activity: Active
[16]
  IC50: 880 nM
HT-29 [17]
  Activity: Dose-dependent effect
[18]
  IC50: 0.4 nM
[19]
  IC50: 1.3 nM
MCF7
  IC50: 0.7 nM
HeLa [20]
  Activity: Active
HeLa [21]
  Activity: inactive
HT-29 [22]
  IC50: 0.9 nM

From ChEMBL document CHEMBL2331329, “Synthesis and biological evaluation of 2-(alkoxycarbonyl)-3-anilinobenzo[b]thiophenes and thieno[2,3-b]pyridines as new potent anticancer agents” (J Med Chem, 2013)
